Data published in BindingDB's records for doi:10.1016/j.bmc.2016.09.019 (Florida A&M University, 2016).

Experiments:
Histamine H1 receptor = Histamine H1 receptor (Homo sapiens, UniProt P35367); assay: Displacement of [3H]-pyrilamine from human histamine H1 receptor by liquid scintillation counting method
Outline: (§1)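 Binding assays run by the NIMH Psychoactive Drug Screening Program (PDSP) using its previously reported methods and radioligands. Affinity is given as Ki.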

[1] = target: T1, 5-hydroxytryptamine receptor 2C (Homo sapiens, UniProt P28335); assay: Displacement of [3H]-mesulergine from human 5-HT2C receptor by liquid scintillation counting method; outline: as §1
T1 sequence (P28335 whole entry): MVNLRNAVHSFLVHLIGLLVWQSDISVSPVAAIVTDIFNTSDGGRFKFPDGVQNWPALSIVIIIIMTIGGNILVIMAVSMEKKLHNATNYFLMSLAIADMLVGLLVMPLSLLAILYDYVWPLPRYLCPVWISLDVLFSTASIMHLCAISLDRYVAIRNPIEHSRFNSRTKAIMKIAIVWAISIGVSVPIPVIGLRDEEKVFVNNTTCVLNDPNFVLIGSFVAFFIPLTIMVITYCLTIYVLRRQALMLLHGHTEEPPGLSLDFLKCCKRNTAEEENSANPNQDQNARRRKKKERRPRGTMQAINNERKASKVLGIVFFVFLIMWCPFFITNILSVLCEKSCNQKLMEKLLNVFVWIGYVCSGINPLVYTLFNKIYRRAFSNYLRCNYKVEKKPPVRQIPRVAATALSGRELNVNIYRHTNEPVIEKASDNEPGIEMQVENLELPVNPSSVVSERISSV

[2] = target: 5-hydroxytryptamine receptor 7 (Homo sapiens, UniProt P34969); assay: Displacement of [3H]-LSD from human 5-HT7 receptor by liquid scintillation counting method
5-hydroxytryptamine receptor 7, sequence (P34969 whole entry): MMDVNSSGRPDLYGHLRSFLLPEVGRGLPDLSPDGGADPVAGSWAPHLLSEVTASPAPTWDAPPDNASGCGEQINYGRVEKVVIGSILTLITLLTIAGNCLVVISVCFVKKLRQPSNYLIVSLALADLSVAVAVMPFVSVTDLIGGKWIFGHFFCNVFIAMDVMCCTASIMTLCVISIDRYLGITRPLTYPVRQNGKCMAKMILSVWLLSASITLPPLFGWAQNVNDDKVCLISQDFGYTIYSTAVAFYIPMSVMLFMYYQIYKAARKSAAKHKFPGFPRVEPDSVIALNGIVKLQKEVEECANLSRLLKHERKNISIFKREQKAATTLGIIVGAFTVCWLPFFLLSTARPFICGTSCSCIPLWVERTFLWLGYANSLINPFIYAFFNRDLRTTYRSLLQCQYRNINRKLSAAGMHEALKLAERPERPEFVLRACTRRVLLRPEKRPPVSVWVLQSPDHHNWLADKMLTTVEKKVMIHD

Histamine H1 receptor, sequence (P35367 whole entry): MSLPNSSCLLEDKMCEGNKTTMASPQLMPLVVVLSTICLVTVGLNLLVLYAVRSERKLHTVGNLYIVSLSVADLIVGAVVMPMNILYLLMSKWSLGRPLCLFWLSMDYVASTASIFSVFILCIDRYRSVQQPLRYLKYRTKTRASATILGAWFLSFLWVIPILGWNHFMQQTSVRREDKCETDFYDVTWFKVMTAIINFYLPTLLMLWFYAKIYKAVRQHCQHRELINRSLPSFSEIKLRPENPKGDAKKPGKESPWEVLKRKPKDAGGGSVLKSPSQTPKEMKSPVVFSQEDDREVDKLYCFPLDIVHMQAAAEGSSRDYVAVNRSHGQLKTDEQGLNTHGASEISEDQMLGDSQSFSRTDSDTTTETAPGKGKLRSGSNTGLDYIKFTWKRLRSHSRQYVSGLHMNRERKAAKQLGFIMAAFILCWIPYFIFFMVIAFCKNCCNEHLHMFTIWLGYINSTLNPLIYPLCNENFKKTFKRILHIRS

- Ki (Histamine H1 receptor): 1000 nM
- Ki [1]: 2040 nM
- Ki [2]: 501 nM
SMILES: Clc1ccc(C(=[C][C][C]N2[C][C]c3ccccc3[C]2)c2ccc(Cl)cc2)cc1
